{"source": "the RNAGym collection of RNA variant scans (doi:10.1126/science.aae0568)", "parents": {"B1": {"name": "tRNA (parent)", "chain": "GUUCCGUUGGCGUAAUGGUAACGCGUCUCCCUCCUAAGGAGAAGACUGCGGGUUCGAGUCCCGUACGGAACG"}}, "note": "Fewer inactive variants are shown than the library holds."}
{"variants_of": "B1", "assay": "yeast fitness relative to wild type (ratio to wild type); higher = fitter; tRNA-Arg(CCU), competitive growth, 37 C, YPD", "summary_of_the_method": "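A pool of Saccharomyces cerevisiae strains, each with a tRNA-Arg(CCU) gene variant at the native genomic locus, was competed in YPD at 37°C for 24 hours across six parallel replicates. The variants had been chemically synthesised at a 3% per-site mutation rate over 69 sites, and gene amplicons before and after competition were read by 100-nucleotide paired-end sequencing. Darwinian fitness relative to wild type rested on changes in genotype frequencies. Genotypes required ≥ 100 starting reads, and estimates < 0.5 were set to 0.5.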"}
{"variant": "U2G U13C A21G G39C C55U", "yeast fitness": "≤ 0.5"}
{"variant": "U2G G18A C49U G52A G68C", "yeast fitness": "≤ 0.5"}
{"variant": "U3A C4A A20C C29A C66U", "yeast fitness": "≤ 0.5"}
{"variant": "U2G G50A", "yeast fitness": 0.888}
{"variant": "U2G G50C", "yeast fitness": 0.6}
{"variant": "U3A A40C U47A G68C", "yeast fitness": "≤ 0.5"}
{"variant": "U3A A14G G23C U32A G52C", "yeast fitness": "≤ 0.5"}
{"variant": "U2G G6A G23A C29G G50U C55A", "yeast fitness": "≤ 0.5"}
{"variant": "U3A A21C C24G C61U", "yeast fitness": "≤ 0.5"}
{"variant": "U3A C5G G67C", "yeast fitness": 1}
{"variant": "U2G G6A G44A G67C", "yeast fitness": 0.531}
{"variant": "U3A C4U A43G", "yeast fitness": 0.579}
{"variant": "U3A A20C U32A C62U G63A", "yeast fitness": 0.572}
{"variant": "U2G U28G U59A", "yeast fitness": "≤ 0.5"}
{"variant": "U3A A21C G25U A43C", "yeast fitness": "≤ 0.5"}
{"variant": "U2G G6A G56C", "yeast fitness": "≤ 0.5"}
{"variant": "U2G G39A G68U", "yeast fitness": "≤ 0.5"}
{"variant": "U2G G10C A69C", "yeast fitness": "≤ 0.5"}
{"variant": "U3A A14U A37G A57C", "yeast fitness": "≤ 0.5"}
{"variant": "U2G G48A G58C", "yeast fitness": 0.895}
{"variant": "U3A A20U C29G C49G G63C", "yeast fitness": "≤ 0.5"}
{"variant": "U2G G9C A20G A42C C46G C49U G68A A70U", "yeast fitness": "≤ 0.5"}
{"variant": "U2G G58A C60A C66G", "yeast fitness": 0.562}
{"variant": "U3A A14G A15G A20U A37G G41A", "yeast fitness": 0.525}
{"variant": "U2G G6A C55U", "yeast fitness": "≤ 0.5"}
{"variant": "U3A A42G C66U", "yeast fitness": 0.595}
{"variant": "U3A A21C C24G", "yeast fitness": 0.507}
{"variant": "U3A A37U", "yeast fitness": 0.754}
{"variant": "U3A A37C", "yeast fitness": 0.796}
{"variant": "U3A A37G", "yeast fitness": 0.887}
{"variant": "U3A C4A U16G G58C", "yeast fitness": "≤ 0.5"}
{"variant": "U2G U35C", "yeast fitness": 0.72}
{"variant": "U3A C11A C33U C60U A65U", "yeast fitness": "≤ 0.5"}
{"variant": "U2G G6A C27U A36U G68C", "yeast fitness": "≤ 0.5"}
{"variant": "U3A C22G C29U G63C C66U", "yeast fitness": "≤ 0.5"}
{"variant": "U3A A14G A15U A36U G39C A40U C49U C55A", "yeast fitness": 0.612}
{"variant": "U2G U8A G23A U26G A43G U54C C55A", "yeast fitness": "≤ 0.5"}
{"variant": "U3A C5A C33G C34U", "yeast fitness": 0.634}
{"variant": "U3A A21C C24G C49U A65C", "yeast fitness": "≤ 0.5"}
{"variant": "U3A C5A C30G G38C C60G", "yeast fitness": "≤ 0.5"}
{"variant": "U3A A45U A69U", "yeast fitness": 0.788}
{"variant": "U3A A15G U19A G41A G50A", "yeast fitness": "≤ 0.5"}
{"variant": "U2G G6C U54A", "yeast fitness": "≤ 0.5"}
{"variant": "U3A C5U A43G", "yeast fitness": 0.607}
{"variant": "U3A A36G C66U", "yeast fitness": 0.666}
{"variant": "U2G U59C", "yeast fitness": 0.848}
{"variant": "U2G U59A", "yeast fitness": 0.851}
{"variant": "U3A A14G C24G A42C", "yeast fitness": 0.54}
{"variant": "U2G G10C G67C", "yeast fitness": "≤ 0.5"}
{"variant": "U3A A21U A65U", "yeast fitness": "≤ 0.5"}
{"variant": "U2G G9C A15U U19C", "yeast fitness": "≤ 0.5"}
{"variant": "U3A C4G C60G G67A", "yeast fitness": "≤ 0.5"}
{"variant": "U2G U13C A21G U35A C55U A65G", "yeast fitness": "≤ 0.5"}
{"variant": "U3A A37G G41A", "yeast fitness": "≤ 0.5"}
{"variant": "U3A A21G G23C A36U C60A", "yeast fitness": "≤ 0.5"}
{"variant": "U3A C22A C33A A36U U53A U54A", "yeast fitness": "≤ 0.5"}
{"variant": "U3A A14C C34A G52A A70G", "yeast fitness": 0.673}
{"variant": "U2G G67C", "yeast fitness": 0.759}
{"variant": "U2G G67U", "yeast fitness": 0.821}
{"variant": "U2G G67A", "yeast fitness": 0.901}
{"variant": "U3A C11A C29U A57C", "yeast fitness": "≤ 0.5"}
{"variant": "U2G U13C A21G U35A", "yeast fitness": "≤ 0.5"}
{"variant": "U3A A37U A42G", "yeast fitness": "≤ 0.5"}
{"variant": "U2G G9C G12A A42C C46A", "yeast fitness": 0.577}
{"variant": "U3A A43G", "yeast fitness": 0.919}
{"variant": "U2G G38A A69C", "yeast fitness": 0.531}
{"variant": "U3A A45C C62G", "yeast fitness": "≤ 0.5"}
{"variant": "U3A C5U C31G C62G A69U", "yeast fitness": 0.554}
{"variant": "U3A A37U G38C", "yeast fitness": "≤ 0.5"}
{"variant": "U3A C11G G17C C24G C46A G68C", "yeast fitness": 0.553}
{"variant": "U3A C4A U16A C30G U53C G67U", "yeast fitness": "≤ 0.5"}
{"variant": "U3A C4A U16A C30G U53C G67A", "yeast fitness": 0.604}
{"variant": "U2G U19C G48C G52C C62G", "yeast fitness": "≤ 0.5"}
{"variant": "U3A A21C C24G G63A", "yeast fitness": "≤ 0.5"}
{"variant": "U3A C4U G25C G48A", "yeast fitness": "≤ 0.5"}
{"variant": "U2G U7C A37C U59C", "yeast fitness": "≤ 0.5"}
{"variant": "U2G U28G A45C G63C", "yeast fitness": "≤ 0.5"}
{"variant": "U2G G17C C33U U47A", "yeast fitness": 0.535}
{"variant": "U3A C22G C29U A65C", "yeast fitness": "≤ 0.5"}
{"variant": "U3A A20U A37G", "yeast fitness": 0.608}
{"variant": "U2G G6A A70G", "yeast fitness": 0.776}
{"variant": "U3A A14C C46G", "yeast fitness": "≤ 0.5"}
{"variant": "U3A A14C C46U", "yeast fitness": "≤ 0.5"}
